Measurements collected from several papers.
Observed: enzyme activity
Action: inhibitor
ABL1: Tyrosine-protein kinase ABL1 (ABL1, Homo sapiens, UniProt P00519)
ABL1 T315I: Tyrosine-protein kinase ABL1 (ABL1, Homo sapiens, UniProt P00519, T315I)
ABL1 H396P: Tyrosine-protein kinase ABL1 (ABL1, Homo sapiens, UniProt P00519, H396P)
ABL1 E255K: Tyrosine-protein kinase ABL1 (ABL1, Homo sapiens, UniProt P00519, E255K)
ABL1 G250E: Tyrosine-protein kinase ABL1 (ABL1, Homo sapiens, UniProt P00519, G250E)

CNC(=O)c1cc2c(Oc3ccc(NC(=O)C4(C(=O)Nc5ccc(F)cc5)CC4)cc3)ccnc2cc1OC  inhibition (ABL1; radiometric; 1 µM): 70%
CSc1nc(C)c(-c2ccnc(Nc3ccc(N4CCOCC4)cc3)c2)[nH]1  inhibition (ABL1; 10 µM): 19.3%
CN(C)C1CCN(CC#Cc2nn(C3CCCC3)c3nc(NCc4ccccc4)ncc23)C1 (stereo not shown)  inhibition (ABL1; FRET; 0.1 µM): 1%
C=CC(=O)Nc1cc(Nc2nccc(Nc3cc(Cl)c(F)cc3C(C)(C)O)n2)c(OC)cc1N1CC[C@@H](N(C)C)C1  inhibition (ABL1 T315I; 1 µM): 18%
CNc1cccc2cc(C(=O)Nc3ccc(C(=O)O)cc3)c(=O)[nH]c12  inhibition (ABL1 H396P; 10 µM): 1.9%
CC/C(=N\NC(=O)NCc1cccc(O)c1)c1ccc(O)c(C)c1O  inhibition (ABL1 E255K; 0.1 µM): -3.4%
COc1cc(-c2cc(-c3ccc(N4CCNCC4)cc3)cnc2N)cc(OC)c1OC  inhibition (ABL1 H396P; 0.1 µM): 87%
COc1cc2nccc(Oc3ccc(NC(=O)c4c5n(n(-c6ccc(F)cc6)c4=O)CCCC5)cc3)c2cc1OC  inhibition (ABL1; 0.1 µM): 26%
CS(=O)(=O)Nc1cccc(-c2csc(NC(=O)CSc3nc4nccnc4c(=O)n3CCc3ccccc3)n2)c1  inhibition (ABL1 T315I; 10 µM): -2%
COc1cc2ncnc(Nc3ccc(Oc4ccccc4)c(C)c3C)c2cc1OC  inhibition (ABL1 G250E; 1 µM): 4%
CNCc1ccc(-c2cc(-c3nc(-c4ccc(S(=O)(=O)C(C)C)cc4)cnc3N)on2)cc1  inhibition (ABL1; 0.4 µM): 11%
O=C(CSc1nc2nccnc2c(=O)n1CCc1ccccc1)Nc1nccs1  inhibition (ABL1 E255K; 10 µM): -1%
COc1cc2ncnc(Nc3ccc(Oc4ccccc4)cc3C)c2cc1OC  inhibition (ABL1 G250E; 1 µM): 14%
